# From ChEMBL document CHEMBL3352338, “Development and biological evaluation of potent and selective c-KIT(D816V) inhibitors” (J Med Chem, 2014)
# The source made the active and inactive calls. No cut-off for these calls is given here.
# What was measured:
# [1] = target: Mast/stem cell growth factor receptor Kit (Homo sapiens, UniProt P10721, D816V); assay: Inhibition of c-KIT D816V mutant (unknown origin)
# [2] = target: Phosphatidylinositol 4,5-bisphosphate 3-kinase catalytic subunit alpha isoform (Homo sapiens, UniProt P42336); assay: Inhibition of PI3Kalpha (unknown origin)
# Chain of Phosphatidylinositol 4,5-bisphosphate 3-kinase catalytic subunit alpha isoform (P42336 whole entry, canonical isoform): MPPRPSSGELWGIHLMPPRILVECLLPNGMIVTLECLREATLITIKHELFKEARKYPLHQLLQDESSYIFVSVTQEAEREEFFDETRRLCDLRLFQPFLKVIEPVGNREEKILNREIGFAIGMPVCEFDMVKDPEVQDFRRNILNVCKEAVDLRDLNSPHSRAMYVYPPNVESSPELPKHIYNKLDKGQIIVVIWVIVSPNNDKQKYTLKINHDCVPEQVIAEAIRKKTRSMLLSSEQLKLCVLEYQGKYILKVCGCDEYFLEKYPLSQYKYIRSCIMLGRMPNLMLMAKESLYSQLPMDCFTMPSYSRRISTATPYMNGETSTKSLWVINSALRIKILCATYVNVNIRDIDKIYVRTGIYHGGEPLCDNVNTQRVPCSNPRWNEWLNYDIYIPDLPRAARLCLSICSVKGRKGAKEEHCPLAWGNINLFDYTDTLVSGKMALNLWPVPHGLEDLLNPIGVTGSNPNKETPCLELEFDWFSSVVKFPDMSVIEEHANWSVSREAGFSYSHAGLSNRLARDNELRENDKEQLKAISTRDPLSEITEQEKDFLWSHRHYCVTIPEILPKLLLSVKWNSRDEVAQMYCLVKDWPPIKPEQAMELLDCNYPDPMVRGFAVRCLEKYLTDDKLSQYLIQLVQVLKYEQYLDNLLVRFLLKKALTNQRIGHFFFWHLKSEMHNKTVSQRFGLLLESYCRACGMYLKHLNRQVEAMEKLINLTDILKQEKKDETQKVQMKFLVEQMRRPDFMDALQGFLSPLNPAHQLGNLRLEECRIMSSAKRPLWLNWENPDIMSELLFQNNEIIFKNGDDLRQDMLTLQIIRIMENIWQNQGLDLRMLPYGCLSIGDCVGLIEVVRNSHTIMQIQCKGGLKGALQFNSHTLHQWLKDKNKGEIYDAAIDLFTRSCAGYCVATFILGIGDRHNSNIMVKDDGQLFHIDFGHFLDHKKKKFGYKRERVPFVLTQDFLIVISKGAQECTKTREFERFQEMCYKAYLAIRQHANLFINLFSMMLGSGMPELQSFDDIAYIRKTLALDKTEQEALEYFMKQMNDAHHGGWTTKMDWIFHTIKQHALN
# [3] = Antiproliferative activity against human HMC-1.2 cells carrying V560G, D816V mutant assessed as cell growth inhibition by MTT assay; assay type: functional, cell-based
# In short: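 Cell viability by MTT assay in imatinib-resistant HMC-1.2 human mast cells (V560G, D816V), 48 h exposure across a range of concentrations.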
# [4] = target: Mast/stem cell growth factor receptor Kit (Homo sapiens, UniProt P10721); assay: Inhibition of wild type c-KIT (unknown origin)
# Chain of Mast/stem cell growth factor receptor Kit (Homo sapiens, UniProt P10721) (P10721 whole entry): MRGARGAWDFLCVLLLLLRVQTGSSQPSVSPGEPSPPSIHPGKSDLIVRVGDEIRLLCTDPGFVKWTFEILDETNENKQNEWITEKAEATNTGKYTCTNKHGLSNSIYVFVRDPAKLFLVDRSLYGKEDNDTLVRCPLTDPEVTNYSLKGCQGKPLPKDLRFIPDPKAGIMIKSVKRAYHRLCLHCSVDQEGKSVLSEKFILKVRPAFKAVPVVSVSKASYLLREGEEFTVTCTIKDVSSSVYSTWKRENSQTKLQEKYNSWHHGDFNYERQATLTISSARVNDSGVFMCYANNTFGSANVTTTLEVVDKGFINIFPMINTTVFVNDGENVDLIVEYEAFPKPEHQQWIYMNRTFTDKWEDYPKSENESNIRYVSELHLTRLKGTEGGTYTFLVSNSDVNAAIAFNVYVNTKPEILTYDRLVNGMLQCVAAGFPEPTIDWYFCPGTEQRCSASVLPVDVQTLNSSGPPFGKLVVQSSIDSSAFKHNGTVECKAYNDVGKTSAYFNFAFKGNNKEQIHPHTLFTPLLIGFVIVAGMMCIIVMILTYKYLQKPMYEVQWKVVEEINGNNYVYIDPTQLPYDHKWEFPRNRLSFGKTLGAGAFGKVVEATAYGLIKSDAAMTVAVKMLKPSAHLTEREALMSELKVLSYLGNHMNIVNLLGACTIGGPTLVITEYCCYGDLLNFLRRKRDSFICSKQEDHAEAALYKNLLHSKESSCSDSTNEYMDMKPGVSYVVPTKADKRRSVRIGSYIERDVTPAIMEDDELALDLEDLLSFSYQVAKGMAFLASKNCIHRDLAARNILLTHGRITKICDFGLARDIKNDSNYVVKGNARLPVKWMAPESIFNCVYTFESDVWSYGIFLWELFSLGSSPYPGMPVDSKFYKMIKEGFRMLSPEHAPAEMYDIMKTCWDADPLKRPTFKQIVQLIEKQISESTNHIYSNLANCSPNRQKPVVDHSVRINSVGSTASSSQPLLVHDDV
# [5] = target: Signal transducer and activator of transcription 3 (Homo sapiens) (UniProt P40763); assay: Inhibition of STAT3 phosphorylation in imatinib-resistant human HMC-1.2 cells at 5 uM after 1 hr by Western immunoblotting analysis
# Chain of Signal transducer and activator of transcription 3 (Homo sapiens) (P40763 whole entry): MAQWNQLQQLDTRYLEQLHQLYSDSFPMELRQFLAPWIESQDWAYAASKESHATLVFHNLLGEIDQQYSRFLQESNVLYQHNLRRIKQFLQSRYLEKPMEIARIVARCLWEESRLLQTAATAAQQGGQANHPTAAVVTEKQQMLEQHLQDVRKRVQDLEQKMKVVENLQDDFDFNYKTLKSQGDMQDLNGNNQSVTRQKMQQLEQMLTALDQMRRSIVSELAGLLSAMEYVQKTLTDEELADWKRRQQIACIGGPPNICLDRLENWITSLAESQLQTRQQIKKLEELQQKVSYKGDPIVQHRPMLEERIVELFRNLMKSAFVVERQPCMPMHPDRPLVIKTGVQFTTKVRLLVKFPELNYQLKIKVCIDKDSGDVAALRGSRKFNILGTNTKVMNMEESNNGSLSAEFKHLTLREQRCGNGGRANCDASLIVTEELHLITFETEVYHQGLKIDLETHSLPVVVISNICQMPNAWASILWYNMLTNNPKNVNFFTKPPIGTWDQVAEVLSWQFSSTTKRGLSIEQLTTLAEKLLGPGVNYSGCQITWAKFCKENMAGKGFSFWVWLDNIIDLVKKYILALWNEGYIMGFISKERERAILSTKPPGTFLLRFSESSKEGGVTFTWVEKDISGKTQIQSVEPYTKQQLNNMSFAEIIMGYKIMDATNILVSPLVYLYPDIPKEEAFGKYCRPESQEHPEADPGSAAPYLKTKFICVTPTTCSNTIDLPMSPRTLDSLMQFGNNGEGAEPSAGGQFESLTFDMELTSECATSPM
# Chain of Mast/stem cell growth factor receptor Kit (Homo sapiens, UniProt P10721, D816V) (P10721 26-976 D816V limits assumed): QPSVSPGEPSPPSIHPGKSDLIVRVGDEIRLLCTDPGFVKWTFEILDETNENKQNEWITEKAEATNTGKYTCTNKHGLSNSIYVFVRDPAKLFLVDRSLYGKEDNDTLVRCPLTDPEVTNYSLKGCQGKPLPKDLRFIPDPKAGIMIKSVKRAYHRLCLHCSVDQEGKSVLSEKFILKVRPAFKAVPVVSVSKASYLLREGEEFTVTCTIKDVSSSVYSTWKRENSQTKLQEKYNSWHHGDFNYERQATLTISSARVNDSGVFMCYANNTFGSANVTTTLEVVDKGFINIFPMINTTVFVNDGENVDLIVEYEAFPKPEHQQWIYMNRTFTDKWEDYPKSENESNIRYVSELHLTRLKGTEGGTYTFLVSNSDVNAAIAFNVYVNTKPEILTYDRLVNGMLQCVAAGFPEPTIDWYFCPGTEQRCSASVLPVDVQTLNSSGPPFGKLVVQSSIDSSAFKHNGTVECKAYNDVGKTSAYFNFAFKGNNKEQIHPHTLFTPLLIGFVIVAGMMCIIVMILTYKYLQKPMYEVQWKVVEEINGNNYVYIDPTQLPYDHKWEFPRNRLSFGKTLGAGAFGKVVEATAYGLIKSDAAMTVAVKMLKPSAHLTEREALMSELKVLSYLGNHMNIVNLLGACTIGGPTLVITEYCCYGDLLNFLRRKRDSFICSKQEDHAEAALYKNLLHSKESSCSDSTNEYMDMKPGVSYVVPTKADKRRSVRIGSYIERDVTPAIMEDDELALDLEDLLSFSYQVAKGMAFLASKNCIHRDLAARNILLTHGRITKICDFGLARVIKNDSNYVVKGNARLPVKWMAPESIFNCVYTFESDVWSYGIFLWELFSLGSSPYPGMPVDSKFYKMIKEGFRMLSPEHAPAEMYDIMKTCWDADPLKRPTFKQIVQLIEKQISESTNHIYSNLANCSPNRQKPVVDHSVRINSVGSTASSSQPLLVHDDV
Structure (SMILES),IC50 [1] [µM],IC50 [2] [µM],IC50 [3] [µM],IC50 [4] [µM],inhibition [5]
COc1ccc(-c2c[nH]c3ncc(-c4cncc(N)c4)cc23)cc1OC,0.0108,1.45,,,
COc1ccc(-c2c[nH]c3ncc(-c4ccc(C#N)cc4)cc23)cc1OC,0.426,> 10,,,
COc1ccc(-c2c[nH]c3ncc(-c4cccc(N)c4)cc23)cc1OC,0.0063,> 10,1.68,1.06,
Nc1cccc(-c2cnc3[nH]cc(-c4cccc(N)c4)c3c2)c1,0.0767,,,,
COc1ccc(-c2c[nH]c3ncc(-c4ccc(OCCN5CCOCC5)c(N)c4)cc23)cc1OC,0.0139,,,8.54,
COc1ccc(-c2c[nH]c3ncc(-c4ccc5c(c4)OCO5)cc23)cc1OC,0.0488,,,10.8,
COc1ccc(-c2c[nH]c3ncc(-c4cccc(N)c4)cc23)cc1F,0.104,,,,
COc1cccc(-c2c[nH]c3ncc(-c4cccc(N)c4)cc23)c1,0.67,,,,
COc1ccc(-c2c[nH]c3ncc(-c4ccccc4C)cc23)cc1OC,0.785,> 10,,,
COc1ccc(-c2c[nH]c3ncc(-c4cccc(NS(=O)(=O)c5ccccc5)c4)cc23)cc1OC,0.126,,,,
COc1cc(OC)cc(-c2c[nH]c3ncc(-c4cccc(N)c4)cc23)c1,0.32,,,,
COc1ccc(-c2c[nH]c3ncc(-c4ccccc4N)cc23)cc1OC,1.33,> 10,,,
Cc1ccc(NC(=O)c2ccc(CN3CCN(C)CC3)cc2)cc1Nc1nccc(-c2cccnc2)n1 [IMATINIB],,,17,,
COc1ccc(-c2c[nH]c3ncc(-c4cnc(N)nc4)cc23)cc1OC,0.0678,,,1.29,
COc1ccc(-c2c[nH]c3ncc(-c4cccc(N)c4)cc23)cc1,0.398,,,,
Cc1ccc(-c2c[nH]c3ncc(-c4cccc(N)c4)cc23)cc1,> 10,,,,
COc1ccc(-c2c[nH]c3ncc(-c4cccnc4)cc23)cc1OC,0.0601,> 10,,3.33,
COc1ccc(-c2c[nH]c3ncc(-c4ccc(N)cc4)cc23)cc1OC,0.0091,,,0.0568,
COc1ccc(-c2c[nH]c3ncc(-c4cccc(C#N)c4)cc23)cc1OC,0.0638,> 10,,> 10,
COc1ccc(-c2c[nH]c3ncc(-c4cccc(NC(C)=O)c4)cc23)cc1OC,0.0651,,,1.16,

Structure (SMILES),IC50 [1] [µM],IC50 [2] [µM],IC50 [3] [µM],IC50 [4] [µM],inhibition [5]
COc1ccc(-c2c[nH]c3ncc(-c4cc(F)cc(F)c4)cc23)cc1OC,0.102,> 10,,,
Nc1cccc(-c2cnc3[nH]cc(-c4ccccc4N)c3c2)c1,1.42,,,,
COc1cc(N)cc(-c2cnc3[nH]cc(-c4ccc(OC)c(OC)c4)c3c2)c1,0.0262,,,> 10,
Nc1cccc(-c2cnc3[nH]cc(-c4ccc(Cl)cc4)c3c2)c1,2.26,,,,
COc1ccc(-c2c[nH]c3ncc(-c4cccc(F)c4)cc23)cc1OC,0.52,> 10,,,
COc1ccc(-c2c[nH]c3ncc(-c4ccc(C)cc4)cc23)cc1OC,0.571,> 10,,> 10,
COc1ccc(-c2c[nH]c3ncc(-c4cccc(C)c4)cc23)cc1OC,0.261,> 10,,,
COc1ccc(-c2c[nH]c3ncc(-c4cncc(NS(=O)(=O)c5ccccc5)c4)cc23)cc1OC,0.346,,,,Active
COc1ccc(-c2c[nH]c3ncc(-c4ccc(C)c(N)c4)cc23)cc1OC,0.0246,,1.43,> 10,
COc1ccc(-c2cnc3[nH]cc(-c4ccc(OC)c(OC)c4)c3c2)c(OC)c1,0.0292,,,5.46,
COc1ccc(-c2c[nH]c3ncc(-c4cccc(N(C)C)c4)cc23)cc1OC,0.0292,> 10,,,
COc1ccc(-c2c[nH]c3ncc(-c4ccc(F)cc4)cc23)cc1OC,0.0728,> 10,,,
Cc1ccc(C(=O)Nc2ccc(CN3CCN(C)CC3)c(C(F)(F)F)c2)cc1C#Cc1cnc2cccnn12 [PONATINIB],,,0.35,,
COc1ccc(-c2c[nH]c3ncc(-c4ccc(Cl)cc4)cc23)cc1OC,0.457,> 10,,,
COc1ccc(-c2cnc3[nH]cc(-c4ccc(OC)c(OC)c4)c3c2)cc1,0.0321,> 10,,0.371,
COc1ccc(-c2c[nH]c3ncc(-c4ccccc4)cc23)cc1OC,0.135,> 10,,,
COc1ccc(-c2c[nH]c3ncc(-c4ccncc4)cc23)cc1OC,0.0321,9.7,,,
Cc1nc(Nc2ncc(C(=O)Nc3c(C)cccc3Cl)s2)cc(N2CCN(CCO)CC2)n1 [DASATINIB],,,0.82,,
COc1cccc(-c2cnc3[nH]cc(-c4ccc(OC)c(OC)c4)c3c2)c1,0.0287,,,1.52,
